# Assay results: the M2OR odorant receptor database
# What was measured:
# Settings in all cases: stereoisomer not certain
# UniProt Q8VGZ2 = molecular target: T1, UniProt Q8VGZ2
# T1 sequence (whole entry): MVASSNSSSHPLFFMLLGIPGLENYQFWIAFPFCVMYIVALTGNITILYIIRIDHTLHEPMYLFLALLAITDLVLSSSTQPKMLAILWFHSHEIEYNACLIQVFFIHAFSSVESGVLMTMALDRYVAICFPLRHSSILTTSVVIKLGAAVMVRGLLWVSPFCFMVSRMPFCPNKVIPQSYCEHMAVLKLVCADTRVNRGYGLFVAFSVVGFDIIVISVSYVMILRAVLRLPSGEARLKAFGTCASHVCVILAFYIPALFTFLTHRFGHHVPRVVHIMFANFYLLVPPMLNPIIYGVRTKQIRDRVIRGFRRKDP
# In short: (§1)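 Assay methods differ from source to source, frequently being transient luciferase assays in mammalian cell lines. For each receptor–molecule pair, the label responsive (active) applies when the original authors judged the measured signal statistically different from baseline, and non-responsive (inactive) applies otherwise.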
# UniProt Q8VGZ7 = molecular target: T2, UniProt Q8VGZ7
# T2 sequence (whole entry): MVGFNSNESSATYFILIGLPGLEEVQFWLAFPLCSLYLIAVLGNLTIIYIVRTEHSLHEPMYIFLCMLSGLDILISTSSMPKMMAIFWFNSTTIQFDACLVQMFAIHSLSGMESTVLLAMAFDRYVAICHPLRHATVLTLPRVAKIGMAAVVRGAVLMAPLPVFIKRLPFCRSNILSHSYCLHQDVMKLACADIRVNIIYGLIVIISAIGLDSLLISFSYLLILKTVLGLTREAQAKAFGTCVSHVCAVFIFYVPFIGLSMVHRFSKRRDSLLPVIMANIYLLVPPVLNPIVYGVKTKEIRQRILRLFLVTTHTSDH
# In short: as §1
# UniProt Q8VH16 = molecular target: T3, UniProt Q8VH16
# T3 sequence (whole entry): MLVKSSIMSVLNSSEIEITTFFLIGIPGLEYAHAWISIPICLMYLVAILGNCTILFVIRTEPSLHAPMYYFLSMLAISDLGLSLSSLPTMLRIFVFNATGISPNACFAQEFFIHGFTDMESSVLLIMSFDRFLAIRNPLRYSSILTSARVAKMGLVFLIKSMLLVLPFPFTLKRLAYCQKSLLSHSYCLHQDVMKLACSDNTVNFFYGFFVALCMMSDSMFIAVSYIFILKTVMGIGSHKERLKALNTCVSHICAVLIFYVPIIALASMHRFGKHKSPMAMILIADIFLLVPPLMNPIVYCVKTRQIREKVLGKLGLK
# In short: as §1
# UniProt Q8VH20 = molecular target: T4, UniProt Q8VH20
# T4 sequence (whole entry): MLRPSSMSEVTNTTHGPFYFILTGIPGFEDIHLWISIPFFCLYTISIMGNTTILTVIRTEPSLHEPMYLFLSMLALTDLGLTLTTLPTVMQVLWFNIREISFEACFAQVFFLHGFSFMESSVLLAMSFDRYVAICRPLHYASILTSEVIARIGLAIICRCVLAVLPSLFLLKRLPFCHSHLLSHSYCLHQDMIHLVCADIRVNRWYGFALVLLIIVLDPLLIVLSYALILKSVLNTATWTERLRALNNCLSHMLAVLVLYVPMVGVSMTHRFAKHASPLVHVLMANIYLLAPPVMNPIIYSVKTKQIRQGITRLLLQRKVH
# In short: as §1
# UniProt Q8VH21 = molecular target: T5, UniProt Q8VH21
# T5 sequence (whole entry): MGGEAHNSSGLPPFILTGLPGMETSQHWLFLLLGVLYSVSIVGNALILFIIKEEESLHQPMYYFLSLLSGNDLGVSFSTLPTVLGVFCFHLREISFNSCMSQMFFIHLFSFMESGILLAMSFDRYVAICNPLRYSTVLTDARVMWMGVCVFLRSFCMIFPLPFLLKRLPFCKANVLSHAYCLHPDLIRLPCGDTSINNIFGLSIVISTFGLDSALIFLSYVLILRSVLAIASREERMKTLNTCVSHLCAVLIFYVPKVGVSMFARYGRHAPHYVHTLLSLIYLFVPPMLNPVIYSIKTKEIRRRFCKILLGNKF
# In short: as §1
# UniProt Q924H8 = molecular target: T6, UniProt Q924H8
# T6 sequence (whole entry): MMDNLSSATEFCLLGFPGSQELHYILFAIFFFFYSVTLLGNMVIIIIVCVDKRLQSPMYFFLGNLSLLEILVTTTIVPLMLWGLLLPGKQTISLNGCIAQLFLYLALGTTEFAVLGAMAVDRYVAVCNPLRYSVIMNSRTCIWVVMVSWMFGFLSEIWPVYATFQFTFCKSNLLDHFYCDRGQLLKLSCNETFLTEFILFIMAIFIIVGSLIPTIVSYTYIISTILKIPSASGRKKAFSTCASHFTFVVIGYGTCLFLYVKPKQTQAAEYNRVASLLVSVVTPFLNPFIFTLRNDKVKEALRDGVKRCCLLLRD
# In short: as §1
# UniProt Q8VGX8 = molecular target: T7, UniProt Q8VGX8
# T7 sequence (whole entry): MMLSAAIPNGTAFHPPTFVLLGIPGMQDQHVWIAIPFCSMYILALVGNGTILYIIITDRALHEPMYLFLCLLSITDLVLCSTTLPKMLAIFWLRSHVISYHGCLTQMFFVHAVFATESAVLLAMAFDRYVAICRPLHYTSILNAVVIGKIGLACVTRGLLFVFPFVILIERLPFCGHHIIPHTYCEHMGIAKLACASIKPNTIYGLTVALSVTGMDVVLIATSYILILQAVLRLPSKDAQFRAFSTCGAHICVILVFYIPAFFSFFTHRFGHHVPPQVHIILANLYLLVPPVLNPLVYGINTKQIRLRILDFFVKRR
# In short: as §1
# UniProt Q8VH18 = molecular target: T8, UniProt Q8VH18
# T8 sequence (whole entry): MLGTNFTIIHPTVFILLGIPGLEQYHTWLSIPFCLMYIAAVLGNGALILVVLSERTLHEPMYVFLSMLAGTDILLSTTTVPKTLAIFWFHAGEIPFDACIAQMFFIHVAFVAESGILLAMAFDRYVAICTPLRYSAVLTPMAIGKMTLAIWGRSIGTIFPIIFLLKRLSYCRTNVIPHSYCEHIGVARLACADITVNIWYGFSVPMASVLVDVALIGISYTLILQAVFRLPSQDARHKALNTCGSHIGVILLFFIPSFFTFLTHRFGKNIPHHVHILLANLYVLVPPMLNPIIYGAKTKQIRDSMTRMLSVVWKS
# In short: as §1
# UniProt Q924X8 = molecular target: T9, UniProt Q924X8
# T9 sequence (whole entry): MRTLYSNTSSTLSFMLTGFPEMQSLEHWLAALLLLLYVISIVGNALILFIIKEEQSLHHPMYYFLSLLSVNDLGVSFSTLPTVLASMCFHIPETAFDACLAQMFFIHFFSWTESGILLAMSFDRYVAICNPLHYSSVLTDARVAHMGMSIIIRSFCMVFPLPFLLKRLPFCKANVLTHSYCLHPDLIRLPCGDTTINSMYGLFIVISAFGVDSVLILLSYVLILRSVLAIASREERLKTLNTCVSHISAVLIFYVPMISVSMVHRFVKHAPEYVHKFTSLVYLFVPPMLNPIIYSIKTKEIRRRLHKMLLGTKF
# In short: as §1
# UniProt Q99NH4 = molecular target: T10, UniProt Q99NH4
# T10 sequence (whole entry): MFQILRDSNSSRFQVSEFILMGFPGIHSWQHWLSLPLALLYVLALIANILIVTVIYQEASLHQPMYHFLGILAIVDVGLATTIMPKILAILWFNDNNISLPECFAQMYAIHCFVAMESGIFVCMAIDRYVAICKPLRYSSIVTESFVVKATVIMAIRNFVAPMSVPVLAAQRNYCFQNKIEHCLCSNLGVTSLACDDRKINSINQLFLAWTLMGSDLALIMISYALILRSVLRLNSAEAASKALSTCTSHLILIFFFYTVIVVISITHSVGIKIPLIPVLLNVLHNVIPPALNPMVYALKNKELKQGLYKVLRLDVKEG
# In short: as §1
# UniProt Q9WU94 = molecular target: T11, UniProt Q9WU94
# T11 sequence (whole entry): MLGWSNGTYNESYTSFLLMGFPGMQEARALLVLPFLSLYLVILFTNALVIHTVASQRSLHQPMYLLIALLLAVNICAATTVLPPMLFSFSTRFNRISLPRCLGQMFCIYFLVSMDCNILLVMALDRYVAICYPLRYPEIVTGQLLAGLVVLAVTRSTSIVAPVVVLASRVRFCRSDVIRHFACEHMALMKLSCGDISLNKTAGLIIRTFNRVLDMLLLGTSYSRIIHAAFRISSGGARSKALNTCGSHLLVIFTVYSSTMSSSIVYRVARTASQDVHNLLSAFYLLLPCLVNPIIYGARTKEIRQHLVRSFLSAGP
# In short: as §1
# UniProt Q9WVD7 = molecular target: T12, UniProt Q9WVD7
# T12 sequence (whole entry): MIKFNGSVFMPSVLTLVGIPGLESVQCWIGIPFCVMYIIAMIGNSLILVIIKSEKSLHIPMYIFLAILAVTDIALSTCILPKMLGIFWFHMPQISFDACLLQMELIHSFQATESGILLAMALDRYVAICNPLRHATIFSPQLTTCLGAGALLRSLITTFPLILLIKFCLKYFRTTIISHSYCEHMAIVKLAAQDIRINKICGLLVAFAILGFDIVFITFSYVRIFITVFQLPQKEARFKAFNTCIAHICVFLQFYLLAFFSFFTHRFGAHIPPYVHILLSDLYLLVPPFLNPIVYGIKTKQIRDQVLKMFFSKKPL
# In short: as §1
Structure (SMILES),odorant receptor agonist call (UniProt Q8VGZ2),odorant receptor agonist call (UniProt Q8VGZ7),odorant receptor agonist call (UniProt Q8VH16),odorant receptor agonist call (UniProt Q8VH20),odorant receptor agonist call (UniProt Q8VH21),odorant receptor agonist call (UniProt Q924H8),odorant receptor agonist call (UniProt Q8VGX8),odorant receptor agonist call (UniProt Q8VH18),odorant receptor agonist call (UniProt Q924X8),odorant receptor agonist call (UniProt Q99NH4),odorant receptor agonist call (UniProt Q9WU94),odorant receptor agonist call (UniProt Q9WVD7)
CC1CCC(C(C)C)C(=O)C1 (stereo not given),inactive,inactive,inactive,inactive,inactive,inactive,–,–,–,–,–,–
O=C(O)CCCCBr,–,–,–,–,–,–,inactive,inactive,active,inactive,inactive,inactive
CC(=O)C1(C)CC2=C(CCCC2(C)C)CC1C (stereo not given),inactive,inactive,inactive,inactive,inactive,inactive,–,–,–,–,–,–
CCc1occc(=O)c1O,inactive,inactive,inactive,inactive,inactive,inactive,–,–,–,–,–,–
O=C([O-])CCCCC(=O)[O-].[H+].[H+],–,–,–,–,–,–,inactive,inactive,active,inactive,inactive,inactive
